Measurements from ChEMBL document CHEMBL1255523, “Optimization of N-benzyl-benzoxazol-2-ones as receptor antagonists of macrophage migration inhibitory factor (MIF)” (Bioorg Med Chem Lett, 2010).
Calls of active or inactive are those of the source. The rule behind the calls is not given here.

Legend:
[1] = molecular target: T1, MIF/CD74 (Macrophage migration inhibitory factor and HLA-DR antigens-associated invariant chain) (Homo sapiens) (UniProt P14174+P04233); assay: Inhibition of human recombinant biotinylated MIF/CD74 interaction at up to 10 uM after 30 mins; assay type: protein assay
In short: (§1)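 Bound MIF was detected with streptavidin-alkaline phosphatase and p-nitrophenylphosphate substrate. Compounds were tested over 500- to 5000-fold concentration ranges.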

[2] = molecular target: T2, Macrophage migration inhibitory factor (Homo sapiens, UniProt P14174); assay: Inhibition of human recombinant MIF tautomerase
T2 sequence (P14174 whole entry): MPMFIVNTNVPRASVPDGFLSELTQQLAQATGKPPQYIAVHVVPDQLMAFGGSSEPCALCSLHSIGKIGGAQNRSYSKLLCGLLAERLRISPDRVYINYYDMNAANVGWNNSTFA

[3] = molecular target: T3, Macrophage migration inhibitory factor (Homo sapiens) (UniProt P14174); assay: Inhibition of human recombinant MIF tautomerase at up to 0.1 uM
T3 sequence (whole entry): T2 sequence (P14174 whole entry)

[4] = molecular target: T4, MIF/CD74 (Macrophage migration inhibitory factor and HLA-DR antigens-associated invariant chain) (Homo sapiens, UniProt P04233+P14174); assay: (§2) Inhibition of human recombinant biotinylated MIF/CD74 interaction after 30 mins; assay type: protein assay; in short: as §1
T4 sequence (P14174 whole entry): T2 sequence (P14174 whole entry)
T4 sequence (P04233 whole entry): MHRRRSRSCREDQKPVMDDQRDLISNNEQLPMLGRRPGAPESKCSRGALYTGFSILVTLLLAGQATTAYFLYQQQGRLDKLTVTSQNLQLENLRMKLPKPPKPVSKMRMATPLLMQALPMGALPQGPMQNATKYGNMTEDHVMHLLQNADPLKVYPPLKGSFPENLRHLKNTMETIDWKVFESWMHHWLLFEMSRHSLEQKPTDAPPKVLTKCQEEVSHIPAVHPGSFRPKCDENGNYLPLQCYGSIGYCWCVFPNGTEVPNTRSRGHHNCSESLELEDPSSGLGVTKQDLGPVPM

[5] = molecular target: T3, Macrophage migration inhibitory factor (Homo sapiens); assay: Inhibition of human recombinant MIF tautomerase at 30 uM by mass spectrometry analysis
[6] = molecular target: T1, MIF/CD74 (Macrophage migration inhibitory factor and HLA-DR antigens-associated invariant chain) (Homo sapiens); assay: Inhibition of human recombinant biotinylated MIF/CD74 interaction at 30 uM by mass spectrometry analysis; assay type: protein assay
[7] = molecular target: T3, Macrophage migration inhibitory factor (Homo sapiens); assay: Inhibition of MIF-dependent ERK1/2 phosphorylation in rheumatoid arthritis patient synovial fibroblasts assessed as total ERK1/2 level at 300 nM after 30 mins
[8] = molecular target: T3, Macrophage migration inhibitory factor (Homo sapiens); assay: Inhibition of MIF-dependent ERK1/2 phosphorylation in rheumatoid arthritis patient synovial fibroblasts assessed as phosphorylated ERK1/2 level at 300 nM after 30 mins
[9] = molecular target: T5, MIF/CD74 (Macrophage migration inhibitory factor and HLA-DR antigens-associated invariant chain) (Homo sapiens, UniProt P14174+P04233); assay: as §2; assay type: protein assay; in short: as §1
T5 sequence (P14174 whole entry): T2 sequence (P14174 whole entry)
T5 sequence (P04233 whole entry): T4 sequence (P04233 whole entry)

Row | Structure (SMILES) | inhibition [1] [%] | inhibition [3] [%] | also measured
1 | Cc1ccc2c(c1)oc(=O)n2Cc1cccc(O)c1 | 10 | – | IC50 ([2]; read-out: IC50): 0.0075 µM
2 | Cc1ccc2c(c1)oc(=O)n2Cc1ccccc1 | 25 | – | –
3 | COc1cccc(Cn2c(=O)oc3cc(F)ccc32)c1 | 15 | 35 | –
4 | COc1cc(Cn2c(=O)oc3ccc(C)cc32)cc(OC)c1 | 11 | 17 | –
5 | COc1ccc2oc(=O)n(Cc3cccc(O)c3)c2c1 | – | 10 | IC50 [4]: 0.08 µM
6 | O=c1oc2ccccc2n1Cc1ccccc1 | 18 | – | IC50 ([2]; read-out: IC50): 21 µM
7 | COc1cccc(Cn2c(=O)oc3ccc(OC)cc32)c1 | – | 41 | IC50 [4]: 200 µM
8 | COc1cccc(Cn2c(=O)oc3cc(C)ccc32)c1 | 24 | 16 | –
9 | O=c1oc2ccc(O)cc2n1Cc1ccccc1 | – | – | IC50 [2]: Not Active
10 | COc1cccc(Cn2c(=O)oc3cc(C)c(C)cc32)c1 | – | 25 | IC50 [4]: 0.115 µM
11 | Cc1ccc2oc(=O)n(Cc3cccc(N)c3)c2c1 | 27 | 31 | –
12 | O=c1oc2ccc(F)cc2n1Cc1cccc(O)c1 | 18 | 32 | –
13 | Cc1cc2oc(=O)n(Cc3cccc(O)c3)c2cc1C | 32 | 33 | –
14 | Ic1cc(-c2ccccc2)ncn1 | – | – | inhibition [5]: 90%; inhibition [6]: 50%
15 | O=c1oc2ccc(O)cc2n1Cc1cccc(O)c1 | 36 | 25 | –
16 | COc1cccc(Cn2c(=O)oc3ccc(C)cc32)c1 | 42 | – | –
17 | COc1cc(O)cc(Cn2c(=O)oc3ccc(C)cc32)c1 | 22 | 12 | –

Row | Structure (SMILES) | inhibition [1] [%] | inhibition [3] [%] | also measured
18 | Cc1ccc2oc(=O)n(Cc3ccc(O)cc3)c2c1 | – | – | IC50 [2]: Not Active
19 | Cc1ccc2oc(=O)n(Cc3cccc(O)c3)c2c1 | 40 | – | inhibition [7]: Active; inhibition [8]: Active; inhibition [5]: 50%; inhibition [6]: 50%
20 | O=c1oc2cc(F)ccc2n1Cc1cccc(O)c1 | – | – | IC50 [9]: Not Active; IC50 [2]: Not Active
21 | CCOc1cc(O)cc(Cn2c(=O)oc3ccc(C)cc32)c1 | 35 | 30 | –
22 | O=c1oc2cc(O)ccc2n1Cc1ccccc1 | 22 | 28 | –
23 | COc1ccccc1Cn1c(=O)oc2ccc(O)cc21 | 27 | – | IC50 ([2]; read-out: IC50): 30 µM
24 | COc1cccc(Cn2c(=O)oc3ccc(O)cc32)c1OC | – | – | IC50 [4]: 300 µM; IC50 ([2]; read-out: IC50): 2.1 µM
25 | COc1cccc(Cn2c(=O)oc3ccc(C)cc32)c1OC | – | 32 | IC50 [4]: 7 µM
26 | CCc1ccc2oc(=O)n(Cc3cccc(O)c3)c2c1 | 19 | – | IC50 ([2]; read-out: IC50): 2.5 µM
27 | CCOc1cccc(Cn2c(=O)oc3ccc(C)cc32)c1 | 30 | 20 | –
28 | Cc1ccc2oc(=O)n(Cc3cccc(F)c3)c2c1 | – | – | IC50 [2]: Not Active
29 | O=c1oc2ccc(CO)cc2n1Cc1cccc(O)c1 | – | – | IC50 [4]: 30 µM; IC50 [2]: Not Active
30 | CCc1ccc2oc(=O)n(Cc3cccc(OC)c3)c2c1 | 15 | 13 | –
31 | COc1cccc(Cn2c(=O)oc3ccc(CO)cc32)c1 | 27 | 44 | –
32 | COc1ccc(Cn2c(=O)oc3ccc(C)cc32)cc1 | – | – | IC50 [2]: Not Active
33 | CCOc1ccccc1Cn1c(=O)oc2ccc(C)cc21 | 45 | 21 | –
34 | COc1cccc(Cn2c(=O)oc3ccc(F)cc32)c1 | – | – | IC50 [2]: Not Active
